In ChEMBL document CHEMBL1135207, “Novel route to the synthesis of peptides containing 2-amino-1'-hydroxymethyl ketones and their application as cathepsin K inhibitors” (Bioorg Med Chem Lett, 2002):

Legend:
Cathepsin K = target: T1, Cathepsin K (Homo sapiens, UniProt P43235); experiment: Binding affinity against cathepsin K
T1 sequence (P43235 whole entry): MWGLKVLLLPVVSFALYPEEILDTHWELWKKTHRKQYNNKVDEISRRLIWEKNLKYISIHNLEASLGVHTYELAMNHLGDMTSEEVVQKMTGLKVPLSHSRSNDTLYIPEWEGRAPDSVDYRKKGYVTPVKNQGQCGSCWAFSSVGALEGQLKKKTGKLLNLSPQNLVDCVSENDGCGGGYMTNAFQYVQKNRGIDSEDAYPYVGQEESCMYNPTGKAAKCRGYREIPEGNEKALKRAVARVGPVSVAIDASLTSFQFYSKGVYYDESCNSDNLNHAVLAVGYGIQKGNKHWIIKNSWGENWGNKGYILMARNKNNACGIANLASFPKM

Cathepsin B = Cathepsin B (Homo sapiens, UniProt P07858); experiment: Binding affinity against cathepsin B
Cathepsin S = Cathepsin S (Homo sapiens, UniProt P25774); experiment: Binding affinity of compound was evaluated against cathepsin S.
Procathepsin L = Procathepsin L (Homo sapiens, UniProt P07711); experiment: Binding affinity of compound was evaluated against cathepsin L.
Method in brief: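 Then Z-Phe-Arg-AMC 10 µM (at Km) added. AMC release followed kinetically (ex355/em460) at room temperature, with inhibitor-free controls. Apparent Ki by Morrison or Henderson tight-binding fit.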

Chain of Procathepsin L (P07711 whole entry): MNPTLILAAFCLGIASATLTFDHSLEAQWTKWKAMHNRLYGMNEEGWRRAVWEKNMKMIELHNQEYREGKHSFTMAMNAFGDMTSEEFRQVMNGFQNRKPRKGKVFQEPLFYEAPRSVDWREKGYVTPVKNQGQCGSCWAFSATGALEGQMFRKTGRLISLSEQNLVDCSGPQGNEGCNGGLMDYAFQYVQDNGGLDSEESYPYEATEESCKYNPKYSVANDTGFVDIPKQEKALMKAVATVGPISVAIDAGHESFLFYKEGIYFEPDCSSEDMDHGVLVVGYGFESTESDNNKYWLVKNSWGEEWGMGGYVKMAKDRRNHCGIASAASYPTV
Chain of Cathepsin S (P25774 whole entry): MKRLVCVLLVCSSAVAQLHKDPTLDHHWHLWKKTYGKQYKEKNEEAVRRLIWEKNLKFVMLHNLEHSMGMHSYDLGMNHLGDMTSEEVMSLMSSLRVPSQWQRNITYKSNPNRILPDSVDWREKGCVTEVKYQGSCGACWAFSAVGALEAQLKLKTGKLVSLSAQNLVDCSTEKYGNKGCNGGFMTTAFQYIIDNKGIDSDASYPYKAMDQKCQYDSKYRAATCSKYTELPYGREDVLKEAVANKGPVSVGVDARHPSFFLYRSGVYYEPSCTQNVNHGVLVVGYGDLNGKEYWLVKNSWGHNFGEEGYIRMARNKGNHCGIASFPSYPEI

Row | SMILES | Ki (Cathepsin K) [nM] | Ki (Cathepsin B) [nM] | Ki (Cathepsin S) [nM] | Ki (Procathepsin L) [nM]
1 | CC(C)C[C@H](NC(=O)OCc1ccccc1)C(=O)N[C@@H](CCc1ccccc1)C(=O)COCc1ccccc1 | 1000 | 119000 | 451 | 6340
2 | CCC(C)[C@H](NC(=O)c1cccc(C(N)=O)c1)C(=O)N[C@@H](CCc1ccccc1)C(=O)CO (some centres not stated) | 111 | 1440 | 88 | 790
3 | CC(C)C[C@H](NC(=O)c1ccc(CN)cc1)C(=O)N[C@@H](CCc1ccccc1)C(=O)CO | 3 | 1950 | 46 | 17
4 | CCC(C)[C@H](NC(=O)OCc1ccccc1)C(=O)N[C@@H](CCc1ccccc1)C(=O)CO (some centres not stated) | 67 | 32200 | 811 | 3000
5 | CC(C)C[C@H](NC(=O)OCc1ccccc1)C(=O)N[C@@H](CCc1ccccc1)C(=O)CO | 25 | 34700 | 188 | 640
6 | COCC(=O)[C@H](CCc1ccccc1)NC(=O)[C@H](CC(C)C)NC(=O)OCc1ccccc1 | 607 | > 150000 | 1960 | 22300
7 | CCCC[C@H](NC(=O)[C@@H](NC(=O)c1cccc(C(N)=O)c1)C(C)CC)C(=O)CO (some centres not stated) | 110 | 1140 | 110 | 760
8 | CCC(C)[C@H](NC(=O)c1cccc(CN)c1)C(=O)N[C@@H](CCc1ccccc1)C(=O)CO (some centres not stated) | 4 | 270 | 180 | 81
9 | CC(=O)[C@H](CCc1ccccc1)NC(=O)[C@H](CC(C)C)NC(=O)OCc1ccccc1 | 1440 | 519000 |  | 
10 | CCCC[C@H](NC(=O)[C@@H](NC(=O)c1ccc(CN)cc1)C(C)CC)C(=O)CO (some centres not stated) | 20 | 1250 | 460 | 130
11 | CCOCC(=O)[C@H](CCc1ccccc1)NC(=O)[C@H](CC(C)C)NC(=O)OCc1ccccc1 | 947 | > 150000 | 4500 | 16700
